Common to all, as to type: functional
The subject of test [1] is Pseudoperonospora cubensis. The test can be described thus: Antifungal activity against Pseudoperonospora cubensis assessed as fungicidal activity at 200 mg/L (beneficial crop - cucumber). In short, it runs like this: (§1)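 In vivo preventive test on cucumber as host plant.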
The next test relates to Rhizoctonia solani. The test can be described thus: Antifungal activity against Rhizoctonia solani assessed as fungicidal activity at 200 mg/L (beneficial crop - cucumber). The method in brief:
as §1

The next test deals with Botrytis cinerea. Put plainly: Antifungal activity against Botryotinia fuckeliana assessed as fungicidal activity at 200 mg/L (beneficial crop - cucumber). The method in brief: as §1
In the next test the test system is Podosphaera fuliginea. Put plainly: Antifungal activity against Podosphaera fuliginea assessed as fungicidal activity at 200 mg/L (beneficial crop - cucumber). The method in brief:
as §1

These results are taken from ChEMBL document CHEMBL3045438, “Synthesis and fungicidal evaluation of novel chalcone-based strobilurin analogues” (2007).

Broadly, the inhibition is how much of the control response was suppressed. Consider `CO/C=C(/C(=O)OC)c1ccccc1COc1ccc(Cl)cc1C(=O)/C=C/c1ccccc1Cl`, for which the inhibition at 200 µg/mL (in test [1]; in the test with Rhizoctonia solani; with Botrytis cinerea; in the test on Podosphaera fuliginea) was 0% throughout.

For the compound `CO/C=C(/C(=O)OC)c1ccccc1COc1cccc(C(=O)/C=C/c2ccc(Cl)cc2Cl)c1`, the inhibition at 200 µg/mL was 54% in test [1], 30% in the test with Rhizoctonia solani, 0% with Botrytis cinerea and 0% in the test with Podosphaera fuliginea.

As to `CO/C=C(/C(=O)OC)c1ccccc1COc1ccc(Cl)cc1C(=O)/C=C/c1ccc(OC)cc1`, the inhibition at 200 µg/mL (in test [1]; in the test on Rhizoctonia solani; in the test with Botrytis cinerea; in the test with Podosphaera fuliginea) was 0% throughout.

Regarding `CO/C=C(/C(=O)OC)c1ccccc1COc1cccc(C(=O)/C=C/c2ccc(Cl)cc2)c1`, the inhibition at 200 µg/mL in test [1] is 100%; in the test on Rhizoctonia solani, 0%; in the test with Botrytis cinerea, 0%; with Podosphaera fuliginea, 96%.

`CO/C=C(/C(=O)OC)c1ccccc1COc1ccc(C(=O)/C=C/c2c(F)cccc2Cl)cc1`: the inhibition at 200 µg/mL in test [1] was 67%; in the test on Rhizoctonia solani, 0%; in the test with Botrytis cinerea, 0%; with Podosphaera fuliginea, 0%.

For the compound `CCOc1ccc(/C=C/C(=O)c2cccc(OCc3ccccc3/C(=C\OC)C(=O)OC)c2)cc1`, the inhibition at 200 µg/mL in test [1] amounted to 33%; in the test on Rhizoctonia solani, 0%; in the test with Botrytis cinerea it was 0%; with Podosphaera fuliginea it was 0%.

With `CO/C=C(/C(=O)OC)c1ccccc1COc1ccc(C(=O)/C=C/c2ccco2)cc1`, the inhibition at 200 µg/mL (in test [1]; with Rhizoctonia solani; in the test with Botrytis cinerea; in the test on Podosphaera fuliginea) was 0% throughout.

As to `CO/C=C(/C(=O)OC)c1ccccc1COc1cccc(C(=O)/C=C/c2ccccc2Br)c1`, the inhibition at 200 µg/mL came out at 100% in test [1], 31% with Rhizoctonia solani, 0% in the test on Botrytis cinerea and 59% in the test on Podosphaera fuliginea.

For `CO/C=C(/C(=O)OC)c1ccccc1COc1cccc(C(=O)/C=C/c2ccccc2F)c1`, the inhibition at 200 µg/mL is 0% in test [1], 38% in the test with Rhizoctonia solani, 0% in the test with Botrytis cinerea and 0% in the test with Podosphaera fuliginea.

Regarding `CCOc1ccc(/C=C/C(=O)c2ccc(OCc3ccccc3/C(=C\OC)C(=O)OC)cc2)cc1`, the inhibition at 200 µg/mL in test [1] amounted to 59%; in the test with Rhizoctonia solani, 0%; with Botrytis cinerea, 0%; with Podosphaera fuliginea, 0%.

Take `CO/C=C(/C(=O)OC)c1ccccc1COc1ccc(C(=O)/C=C/c2ccc(Br)cc2)cc1`: the inhibition at 200 µg/mL is 56% in test [1], 0% in the test on Rhizoctonia solani, 0% with Botrytis cinerea and 0% with Podosphaera fuliginea.

For `CO/C=C(/C(=O)OC)c1ccccc1COc1ccc(C)cc1C(=O)/C=C/c1ccc(Cl)cc1`, the inhibition at 200 µg/mL was 89% in test [1], 0% in the test with Rhizoctonia solani, 0% in the test with Botrytis cinerea and 0% in the test with Podosphaera fuliginea.

In the case of `CO/C=C(/C(=O)OC)c1ccccc1COc1cccc(C(=O)/C=C/c2ccc(OC)cc2)c1`, the inhibition at 200 µg/mL is 95% in test [1], 0% in the test on Rhizoctonia solani, 0% in the test on Botrytis cinerea and 0% with Podosphaera fuliginea.

As to `CO/C=C(/C(=O)OC)c1ccccc1COc1ccc(C(=O)/C=C/c2ccc(C)c(C)c2)cc1`, the inhibition at 200 µg/mL in test [1] was 67%; in the test with Rhizoctonia solani, 0%; in the test with Botrytis cinerea, 0%; with Podosphaera fuliginea, 30%.

Take `CO/C=C(/C(=O)OC)c1ccccc1COc1ccc(C(=O)/C=C/c2ccccc2Cl)cc1`: the inhibition at 200 µg/mL in test [1] was 100%; with Rhizoctonia solani it was 0%; in the test on Botrytis cinerea, 0%; in the test on Podosphaera fuliginea, 0%.

Take `CO/C=C(/C(=O)OC)c1ccccc1COc1cccc(C(=O)/C=C/c2cccc(C)c2)c1`: the inhibition at 200 µg/mL is 81% in test [1], 0% in the test on Rhizoctonia solani, 0% in the test with Botrytis cinerea and 0% in the test with Podosphaera fuliginea.

As to `CO/C=C(/C(=O)OC)c1ccccc1COc1ccc(C(=O)/C=C/c2cccs2)cc1`, the inhibition at 200 µg/mL (in test [1]; in the test with Rhizoctonia solani; with Botrytis cinerea; in the test on Podosphaera fuliginea) was 0% in each case.

Take `CO/C=C(/C(=O)OC)c1ccccc1COc1ccc(Cl)cc1C(=O)/C=C/c1ccc(C)cc1`: the inhibition at 200 µg/mL (in test [1]; in the test on Rhizoctonia solani; with Botrytis cinerea; in the test with Podosphaera fuliginea) was 0% throughout.

`CCc1ccc(/C=C/C(=O)c2ccc(OCc3ccccc3/C(=C\OC)C(=O)OC)cc2)cc1`: the inhibition at 200 µg/mL in test [1] was 15%; in the test with Rhizoctonia solani, 69%; with Botrytis cinerea, 0%; in the test on Podosphaera fuliginea, 56%.

For the compound `CO/C=C(/C(=O)OC)c1ccccc1COc1ccccc1C(=O)/C=C/c1ccc(C)c(C)c1`, the inhibition at 200 µg/mL (in test [1]; in the test on Rhizoctonia solani; with Botrytis cinerea; in the test with Podosphaera fuliginea) was 0% throughout.

As to `CO/C=C(/C(=O)OC)c1ccccc1COc1cccc(C(=O)/C=C/c2ccc(Cl)c(Cl)c2)c1`, the inhibition at 200 µg/mL (in test [1]; with Rhizoctonia solani; with Botrytis cinerea; in the test with Podosphaera fuliginea) was 0% throughout.

Regarding `CO/C=C(/C(=O)OC)c1ccccc1COc1ccc(C(=O)/C=C/c2ccc3c(c2)OCO3)cc1`, the inhibition at 200 µg/mL (in test [1]; in the test with Rhizoctonia solani; in the test on Botrytis cinerea; in the test on Podosphaera fuliginea) was 0% throughout.

On to `CCc1ccc(/C=C/C(=O)c2cccc(OCc3ccccc3/C(=C\OC)C(=O)OC)c2)cc1`, for which the inhibition at 200 µg/mL in test [1] is 100%; in the test with Rhizoctonia solani it was 0%; with Botrytis cinerea it was 0%; in the test with Podosphaera fuliginea, 78%.

Turning to `CO/C=C(/C(=O)OC)c1ccccc1COc1ccccc1C(=O)/C=C/c1cccc(OC)c1`, the inhibition at 200 µg/mL in test [1] is 61%; with Rhizoctonia solani it was 0%; in the test on Botrytis cinerea, 11%; with Podosphaera fuliginea, 0%.

In the case of `CO/C=C(/C(=O)OC)c1ccccc1COc1cccc(C(=O)/C=C/c2ccc(N(C)C)cc2)c1`, the inhibition at 200 µg/mL in test [1] was 0%; in the test on Rhizoctonia solani it was 32%; in the test with Botrytis cinerea, 0%; in the test with Podosphaera fuliginea, 0%.

On to `CO/C=C(/C(=O)OC)c1ccccc1COc1ccc(C(=O)/C=C/c2cccc(F)c2)cc1`, for which the inhibition at 200 µg/mL in test [1] worked out at 97%; in the test on Rhizoctonia solani, 0%; with Botrytis cinerea, 0%; with Podosphaera fuliginea, 0%.

As to `CO/C=C(/C(=O)OC)c1ccccc1COc1cccc(C(=O)/C=C/c2cccc(Cl)c2)c1`, the inhibition at 200 µg/mL in test [1] amounted to 33%; with Rhizoctonia solani, 0%; in the test with Botrytis cinerea, 0%; with Podosphaera fuliginea, 30%.

For `CO/C=C(/C(=O)OC)c1ccccc1COc1cccc(C(=O)/C=C/c2cccs2)c1`, the inhibition at 200 µg/mL in test [1] worked out at 0%; in the test with Rhizoctonia solani it was 0%; in the test with Botrytis cinerea, 24%; in the test on Podosphaera fuliginea it was 0%.

In the case of `CO/C=C(/C(=O)OC)c1ccccc1COc1cccc(C(=O)/C=C/c2cccc(F)c2)c1`, the inhibition at 200 µg/mL in test [1] is 0%; with Rhizoctonia solani it was 36%; in the test on Botrytis cinerea it was 10%; in the test with Podosphaera fuliginea, 0%.

In the case of `CO/C=C(/C(=O)OC)c1ccccc1COc1cccc(C(=O)/C=C/c2ccccc2)c1`, the inhibition at 200 µg/mL in test [1] is 96%; in the test with Rhizoctonia solani it was 0%; in the test on Botrytis cinerea, 0%; in the test with Podosphaera fuliginea it was 0%.

Regarding `CO/C=C(/C(=O)OC)c1ccccc1COc1ccc(C(=O)/C=C/c2ccc(C(C)(C)C)cc2)cc1`, the inhibition at 200 µg/mL in test [1] came out at 22%; in the test with Rhizoctonia solani, 0%; in the test with Botrytis cinerea, 0%; in the test on Podosphaera fuliginea it was 67%.

As to `CO/C=C(/C(=O)OC)c1ccccc1COc1cccc(C(=O)/C=C/c2ccc(Br)cc2)c1`, the inhibition at 200 µg/mL in test [1] is 94%; in the test with Rhizoctonia solani, 0%; in the test on Botrytis cinerea it was 0%; in the test on Podosphaera fuliginea, 45%.

Turning to `CO/C=C(/C(=O)OC)c1ccccc1COc1cccc(C(=O)/C=C/c2ccco2)c1`, the inhibition at 200 µg/mL in test [1] was found to be 0%; in the test on Rhizoctonia solani it was 0%; in the test on Botrytis cinerea, 16%; in the test with Podosphaera fuliginea it was 0%.

`CO/C=C(/C(=O)OC)c1ccccc1COc1ccc(Cl)cc1C(=O)/C=C/c1ccccc1`: the inhibition at 200 µg/mL (in test [1]; with Rhizoctonia solani; in the test on Botrytis cinerea; in the test with Podosphaera fuliginea) was 0% each time.

With `CO/C=C(/C(=O)OC)c1ccccc1COc1ccc(C(=O)/C=C/c2ccc(C)cc2)cc1`, the inhibition at 200 µg/mL is 75% in test [1], 38% with Rhizoctonia solani, 0% in the test on Botrytis cinerea and 0% in the test with Podosphaera fuliginea.

As to `CO/C=C(/C(=O)OC)c1ccccc1COc1cccc(C(=O)/C=C/c2c(F)cccc2Cl)c1`, the inhibition at 200 µg/mL came to 97% in test [1], 0% in the test on Rhizoctonia solani, 0% in the test with Botrytis cinerea and 13% in the test with Podosphaera fuliginea.

For `CO/C=C(/C(=O)OC)c1ccccc1COc1ccc(C(=O)/C=C/c2ccccc2)cc1`, the inhibition at 200 µg/mL (in test [1]; with Rhizoctonia solani; with Botrytis cinerea; in the test with Podosphaera fuliginea) was 0% each time.
